Measured values: ChEMBL document CHEMBL1148412, “Discovery of a new class of anilinoquinazoline inhibitors with high affinity and specificity for the tyrosine kinase domain of c-Src” (J Med Chem, 2004)
In brackets after ≈: the same amount, converted by molar mass.

What was measured:
[1] = biological target: Proto-oncogene tyrosine-protein kinase Src (Homo sapiens, UniProt P12931); assay: In vitro inhibitory concentration against src-tyrosine kinase
[2] = biological target: Vascular endothelial growth factor receptor 2 (Homo sapiens, UniProt P35968); assay: In vitro inhibitory concentration against VEGF receptor 2.
How it was run: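 KDR kinase selectivity assay, using a previously reported method. IC50 is the mean of at least three independent dose-response curves.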

A549 = assay: In vitro inhibitory concentration against proliferation of A459 cell line.; conditions: Homo sapiens
[3] = C24h in rat p.o. at 20 mg/kg concentration; assay type: ADME, organism-based; design: dose 20 mg/kg, route oral; conditions: in vivo, po, read-out: C24h
How it was run: (§1)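 Single-dose rat pharmacokinetics: intravenous 2 mg/kg in 25% (w/v) hydroxypropyl-β-cyclodextrin/Sorenson's phosphate buffer (pH 5.5), or oral 20 mg/kg. Oral parameters are Cmax, AUC0-∞ and 24 h blood level. Intravenous parameters are clearance, terminal half-life and Vdss. Bioavailability (F) is derived from the oral and intravenous arms.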

[4] = Solubility was determined; assay type: physicochemical
[5] = pKa was determined; assay type: physicochemical
[6] = AUC in rat p.o. at 20 mg/kg concentration; assay type: ADME, organism-based; design: dose 20 mg/kg, route oral; conditions: plasma, po; how it was run: as §1
[7] = Bioavailability in rat (dose 20 mg/kg p.o.); conditions: in vivo, po
[8] = Half life in rat i.v. at 2 mg/kg concentration; assay type: ADME, organism-based; design: dose 2 mg/kg, route intravenous; conditions: in vivo, iv; how it was run: as §1
[9] = biological target: Fibroblast growth factor receptor 1 (Homo sapiens, UniProt P11362); assay: In vitro inhibition of Fibroblast growth factor receptor (FTK)
Angiopoietin-1 receptor = Angiopoietin-1 receptor (Homo sapiens, UniProt Q02763); assay: Inhibition of Tyrosine protein kinase receptor TIE-2
[10] = Cmax in rat p.o. at 20 mg/kg concentration; assay type: ADME, organism-based; design: dose 20 mg/kg, route oral; conditions: in vivo, po; how it was run: as §1
[11] = biological target: Vascular endothelial growth factor receptor 1 (Homo sapiens, UniProt P17948); assay: Inhibition of Vascular endothelial growth factor receptor 1
[12] = Vdss in rat i.v. at 2 mg/kg concentration; assay type: ADME, organism-based; design: dose 2 mg/kg, route intravenous; conditions: in vivo, iv, read-out: Vdss; how it was run: as §1
[13] = Cl in rat i.v. at 2 mg/kg concentration; assay type: ADME, organism-based; design: dose 2 mg/kg, route intravenous; conditions: in vivo, iv; how it was run: as §1
Rattus norvegicus = species on record: Rattus norvegicus; assay: Percentage in free rat serum was determined; assay type: ADME, organism-based
[14] = Total body clearance in rat i.v. at 2 mg/kg concentration; assay type: ADME, organism-based; design: dose 2 mg/kg, route intravenous; conditions: in vivo, iv; how it was run: as §1

Vascular endothelial growth factor receptor 2, sequence (P35968 whole entry): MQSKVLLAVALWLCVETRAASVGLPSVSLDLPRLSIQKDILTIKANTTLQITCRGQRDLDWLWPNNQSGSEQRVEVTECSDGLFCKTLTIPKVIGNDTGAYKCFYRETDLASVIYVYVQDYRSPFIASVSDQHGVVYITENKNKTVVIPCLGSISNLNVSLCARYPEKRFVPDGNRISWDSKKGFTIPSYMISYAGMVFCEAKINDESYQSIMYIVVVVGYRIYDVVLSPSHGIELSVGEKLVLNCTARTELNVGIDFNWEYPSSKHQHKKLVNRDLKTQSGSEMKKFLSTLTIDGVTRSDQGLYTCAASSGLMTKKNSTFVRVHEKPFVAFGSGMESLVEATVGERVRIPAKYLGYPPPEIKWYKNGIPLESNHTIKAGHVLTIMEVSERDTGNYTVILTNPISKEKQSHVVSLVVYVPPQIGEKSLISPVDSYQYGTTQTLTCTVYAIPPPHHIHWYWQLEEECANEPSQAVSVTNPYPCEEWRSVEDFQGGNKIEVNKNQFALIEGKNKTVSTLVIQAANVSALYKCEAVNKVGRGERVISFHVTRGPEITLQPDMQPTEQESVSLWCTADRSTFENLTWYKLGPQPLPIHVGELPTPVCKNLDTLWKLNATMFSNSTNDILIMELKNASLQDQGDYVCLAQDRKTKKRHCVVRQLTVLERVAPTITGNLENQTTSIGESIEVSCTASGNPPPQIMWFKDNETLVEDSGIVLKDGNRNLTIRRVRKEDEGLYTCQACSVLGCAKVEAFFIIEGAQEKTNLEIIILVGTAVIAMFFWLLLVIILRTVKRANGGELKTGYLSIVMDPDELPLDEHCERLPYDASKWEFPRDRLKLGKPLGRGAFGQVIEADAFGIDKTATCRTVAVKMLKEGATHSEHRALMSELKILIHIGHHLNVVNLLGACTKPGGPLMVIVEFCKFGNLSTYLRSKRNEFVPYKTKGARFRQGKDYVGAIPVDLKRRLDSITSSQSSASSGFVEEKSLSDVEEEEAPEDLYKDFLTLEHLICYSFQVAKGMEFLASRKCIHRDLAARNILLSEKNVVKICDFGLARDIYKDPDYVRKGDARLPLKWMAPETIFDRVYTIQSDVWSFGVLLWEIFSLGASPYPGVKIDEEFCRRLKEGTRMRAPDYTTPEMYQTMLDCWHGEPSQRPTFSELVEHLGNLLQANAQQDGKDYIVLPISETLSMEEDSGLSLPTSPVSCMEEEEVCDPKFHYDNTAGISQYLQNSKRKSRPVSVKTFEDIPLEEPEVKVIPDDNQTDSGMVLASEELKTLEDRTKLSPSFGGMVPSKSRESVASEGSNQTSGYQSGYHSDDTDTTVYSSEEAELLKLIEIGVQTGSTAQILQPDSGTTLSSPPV
Fibroblast growth factor receptor 1, sequence (P11362 whole entry): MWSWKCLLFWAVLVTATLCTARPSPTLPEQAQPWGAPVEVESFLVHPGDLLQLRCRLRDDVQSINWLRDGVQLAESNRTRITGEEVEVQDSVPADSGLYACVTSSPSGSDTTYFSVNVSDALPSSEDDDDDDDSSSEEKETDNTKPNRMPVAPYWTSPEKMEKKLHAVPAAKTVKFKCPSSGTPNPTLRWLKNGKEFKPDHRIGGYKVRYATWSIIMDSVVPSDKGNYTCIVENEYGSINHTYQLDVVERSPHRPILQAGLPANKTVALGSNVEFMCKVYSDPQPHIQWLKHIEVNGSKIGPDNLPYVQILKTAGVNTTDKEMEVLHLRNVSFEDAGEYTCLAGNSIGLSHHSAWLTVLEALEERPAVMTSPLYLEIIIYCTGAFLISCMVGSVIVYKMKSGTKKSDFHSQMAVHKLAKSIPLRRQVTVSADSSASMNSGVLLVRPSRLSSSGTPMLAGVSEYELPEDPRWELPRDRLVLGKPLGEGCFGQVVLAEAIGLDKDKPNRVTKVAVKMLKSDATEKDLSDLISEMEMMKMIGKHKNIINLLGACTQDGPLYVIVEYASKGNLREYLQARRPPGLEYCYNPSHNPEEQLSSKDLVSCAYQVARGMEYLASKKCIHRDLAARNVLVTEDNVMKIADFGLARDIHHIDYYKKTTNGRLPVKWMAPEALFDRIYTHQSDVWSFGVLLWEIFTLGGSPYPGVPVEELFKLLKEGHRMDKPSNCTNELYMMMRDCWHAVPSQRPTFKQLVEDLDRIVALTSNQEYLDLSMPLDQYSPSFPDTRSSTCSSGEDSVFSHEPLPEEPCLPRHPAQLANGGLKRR
Proto-oncogene tyrosine-protein kinase Src, sequence (P12931 2-536 limits assumed): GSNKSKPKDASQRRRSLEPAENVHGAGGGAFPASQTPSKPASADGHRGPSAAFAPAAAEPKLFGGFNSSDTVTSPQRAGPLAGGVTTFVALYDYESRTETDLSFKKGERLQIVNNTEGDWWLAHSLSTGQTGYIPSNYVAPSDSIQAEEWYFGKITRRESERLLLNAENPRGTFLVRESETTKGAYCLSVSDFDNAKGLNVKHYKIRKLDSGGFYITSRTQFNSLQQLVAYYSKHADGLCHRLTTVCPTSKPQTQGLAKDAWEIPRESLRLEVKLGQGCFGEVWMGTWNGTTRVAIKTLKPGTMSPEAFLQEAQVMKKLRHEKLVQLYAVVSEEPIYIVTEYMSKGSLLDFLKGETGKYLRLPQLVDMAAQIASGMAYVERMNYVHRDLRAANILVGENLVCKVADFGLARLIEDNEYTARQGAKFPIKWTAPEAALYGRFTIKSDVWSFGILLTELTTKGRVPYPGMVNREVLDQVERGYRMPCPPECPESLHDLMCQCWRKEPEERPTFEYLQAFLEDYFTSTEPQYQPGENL
Vascular endothelial growth factor receptor 1, sequence (P17948 whole entry): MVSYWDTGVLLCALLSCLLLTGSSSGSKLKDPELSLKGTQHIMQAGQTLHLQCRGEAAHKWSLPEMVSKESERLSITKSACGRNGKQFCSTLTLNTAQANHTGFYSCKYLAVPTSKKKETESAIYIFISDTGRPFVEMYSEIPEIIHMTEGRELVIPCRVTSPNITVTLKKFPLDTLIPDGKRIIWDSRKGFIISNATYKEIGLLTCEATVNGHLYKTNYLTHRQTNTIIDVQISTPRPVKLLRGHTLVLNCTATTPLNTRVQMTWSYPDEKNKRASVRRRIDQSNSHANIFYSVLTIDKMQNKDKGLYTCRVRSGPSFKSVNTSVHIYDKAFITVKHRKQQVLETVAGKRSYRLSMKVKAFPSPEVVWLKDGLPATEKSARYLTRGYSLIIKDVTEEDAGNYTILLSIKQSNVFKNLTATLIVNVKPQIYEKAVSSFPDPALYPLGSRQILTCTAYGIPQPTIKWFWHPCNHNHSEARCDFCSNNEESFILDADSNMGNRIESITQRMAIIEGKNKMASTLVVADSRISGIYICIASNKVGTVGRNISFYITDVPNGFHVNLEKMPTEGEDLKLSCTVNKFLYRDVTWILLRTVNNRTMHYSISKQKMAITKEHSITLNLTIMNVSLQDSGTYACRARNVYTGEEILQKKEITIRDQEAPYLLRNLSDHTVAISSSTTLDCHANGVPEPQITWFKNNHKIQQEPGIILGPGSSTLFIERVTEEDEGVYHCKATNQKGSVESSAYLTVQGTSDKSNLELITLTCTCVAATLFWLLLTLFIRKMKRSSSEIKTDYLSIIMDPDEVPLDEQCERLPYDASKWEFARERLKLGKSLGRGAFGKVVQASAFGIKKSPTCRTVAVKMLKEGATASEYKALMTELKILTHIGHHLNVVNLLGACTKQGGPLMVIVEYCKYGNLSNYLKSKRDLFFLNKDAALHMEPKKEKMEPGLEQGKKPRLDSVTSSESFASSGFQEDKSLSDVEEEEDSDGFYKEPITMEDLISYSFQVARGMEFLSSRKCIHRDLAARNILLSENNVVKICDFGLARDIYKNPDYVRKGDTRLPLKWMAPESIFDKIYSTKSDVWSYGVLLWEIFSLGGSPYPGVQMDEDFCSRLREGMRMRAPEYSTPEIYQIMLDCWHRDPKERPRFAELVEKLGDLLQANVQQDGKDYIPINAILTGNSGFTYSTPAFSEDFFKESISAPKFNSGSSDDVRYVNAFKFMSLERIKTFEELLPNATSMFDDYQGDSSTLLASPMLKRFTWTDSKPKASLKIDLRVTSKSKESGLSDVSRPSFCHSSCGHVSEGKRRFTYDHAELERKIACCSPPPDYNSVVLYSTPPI

Row | Compound | IC50 [1] [nM] | IC50 [2] [nM] | IC50 (A549) [nM] | further results
1 | CCOc1ccc(Cl)c(Nc2ncnc3cc(OCCCN4CCOCC4)c(OC)cc23)c1 | 963 | – | – | –
2 | COc1cc2c(Nc3cccc4c3OCC4)ncnc2cc1OCCCN1CCOCC1 | 433 | – | – | –
3 | COc1ccc(Nc2ncnc3cc(OCCCN4CCOCC4)c(OC)cc23)cc1 | 477 | – | – | –
4 | COc1cc2c(Nc3cccc4c3OC(F)(F)O4)ncnc2cc1OCCCN1CCOCC1 | 270 | – | – | –
5 | COc1ccccc1Nc1ncnc2cc(OCCCN3CCOCC3)c(OC)cc12 | 560 | – | – | –
6 | COc1cc2c(Nc3ccc4c(c3)OCO4)ncnc2cc1OCCCN1CCOCC1 | 760 | – | – | –
7 | COc1cc2c(Nc3cccc4c3OCCO4)ncnc2cc1OCCCN1CCOCC1 | 370 | – | – | –
8 | COc1cc2c(Nc3cccc4cc[nH]c34)ncnc2cc1OCCCN1CCOCC1 | 260 | – | – | –
9 | COc1cc2c(Nc3c(Cl)ccc4c3OCO4)ncnc2cc1OCC1CCN(C)CC1 | – | 15600 | 260 | concentration at 24 h [3]: 60 nM; solubility ([4]; read-out: S): > 3300 µM; pKa [5]: 9.4; AUC [6]: 2500 ng·h/mL; bioavailability [7]: 37%; half-life [8]: 5.7 h; clearance [14]: 49 mL/min/kg; IC50 [9]: > 100000 nM; Cmax [10]: 910 nM; IC50 [11]: > 100000 nM; Vd [12]: 17 L/kg; Activity (Rattus norvegicus): 9.8%
10 | COc1cc2c(Nc3cccc4[nH]ccc34)ncnc2cc1OCCCN1CCOCC1 | 177 | – | – | –
11 | COc1cc2c(Nc3cccc4c3ccn4C)ncnc2cc1OCCCN1CCOCC1 | 40 | 420 | – | –
12 | COc1cccc(Nc2ncnc3cc(OC)c(OC)cc23)c1 | 253 | – | – | –
13 | COc1cc2ncnc(Nc3c(Cl)ccc4c3OCO4)c2cc1OCCCN1CCOCC1 | 50 | 73800 | 1200 | –

Further lines, with some results ahead:

Row | IC50 [1] [nM] | IC50 [2] [nM] | IC50 (A549) [nM] | Compound | further results
14 | < 4 | 42600 | 140 | COc1cc2c(Nc3c(Br)ccc4c3OCO4)ncnc2cc1OCCCN1CCOCC1 | –
15 | 14 | 4960 | 210 | COc1cc2c(Nc3cccc4c3OCO4)ncnc2cc1OCCCN1CCOCC1 | –
16 | 16 | 250 | – | COc1cc2c(Nc3cccc4occc34)ncnc2cc1OCCCN1CCOCC1 | –
17 | 37 | 1110 | 1050 | COc1cccc(Nc2ncnc3cc(OCCCN4CCOCC4)c(OC)cc23)c1 | –
18 | 28 | 8160 | 450 | COc1cc2c(Nc3c(F)ccc4c3OCO4)ncnc2cc1OCCCN1CCOCC1 | –
19 | 10 | 1180 | 310 | COc1ccc(Cl)c(Nc2ncnc3cc(OCCCN4CCOCC4)c(OC)cc23)c1 | –
20 | 10 | 91300 | 670 | Clc1ccc2c(c1Nc1ncnc3cc(OCCCN4CCOCC4)ccc13)OCO2 | –
21 | 10 | 1230 | 230 | COc1cc2c(Nc3c(Cl)ccc4occc34)ncnc2cc1OCCCN1CCOCC1 | –
22 | < 4 | 2170 | 130 | COc1cc2c(Nc3c(Cl)ccc4c3OCO4)ncnc2cc1OCCCN1CCCCC1 | concentration at 24 h [3]: 80 nM; solubility ([4]; read-out: S): > 2000 µM; pKa [5]: 9.7; AUC [6]: 7900 ng·h/mL; bioavailability [7]: 86%; half-life [8]: 5.8 h; IC50 [9]: > 100000 nM; IC50 (Angiopoietin-1 receptor): 11300 nM; Cmax [10]: 2960 nM; IC50 [11]: > 100000 nM; Vd [12]: 14.4 L/kg; clearance [13]: 36 mL/min/kg; Activity (Rattus norvegicus): 13.7%
23 | 20 | 2320 | 980 | COc1cc2c(Nc3cccc4c(Cl)c[nH]c34)ncnc2cc1OCCCN1CCOCC1 | –
24 | 10 | 1380 | 260 | COc1cc2c(Nc3c(Cl)ccc4ccoc34)ncnc2cc1OCCCN1CCOCC1 | –
25 | < 4 | 17000 | 180 | COc1cc2c(Nc3c(Cl)ccc4c3OCO4)ncnc2cc1OCCCN1CCOCC1 | solubility ([4]; read-out: S): 71 µM (≈ 33.6 µg/mL); pKa [5]: 7.2; IC50 [9]: > 100000 nM; IC50 (Angiopoietin-1 receptor): 17100 nM; IC50 [11]: > 100000 nM; Activity (Rattus norvegicus): 10.5%
26 | 30 | 410 | – | COc1cc2c(Nc3cccc4ccoc34)ncnc2cc1OCCCN1CCOCC1 | –
27 | < 4 | 100 | – | COc1cc2c(Nc3cccc4c(Cl)coc34)ncnc2cc1OCCCN1CCOCC1 | –
28 | 10 | 77000 | 230 | COc1cc2c(Nc3c(Cl)ccc4c3OCO4)ncnc2cc1OCc1ccnc(C#N)c1 | solubility [4]: 10 µM (≈ 4.62 µg/mL); pKa [5]: 4.9; Activity (Rattus norvegicus): 1.6%
